Consider 17 compounds from ChEMBL document CHEMBL1155759, “New spirostanol steroids and steroidal saponins from roots and rhizomes of Dracaena angustifolia and their antiproliferative activity” (J Nat Prod, 2001).

What all share (assay type): functional, cell-based
A short description of experiment [1]: Antiproliferative activity against mouse Colon 26-L5 cells assessed as cell viability after 72 hrs by MTT assay.
Experiment [2] is described as follows: Antiproliferative activity against mouse B16-BL6 cells assessed as cell viability after 72 hrs by MTT assay. The note with it: B16-BL6, 72 h. A digest of the protocol:
(§1)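 MTT viability assay. HT-1080 and B-16 BL6 were kept in Eagle's MEM, colon 26-L5 in RPMI, all with 10% FCS, 0.1% NaHCO3 and 2 mM glutamine. 2500 cells/well were attached for 24 h at 37 °C, 5% CO2, then exposed 72 h to graded concentrations (DMSO stock, final DMSO <0.1%). MTT was added for 2 h, formazan read at 540 nm, and IC50 taken from means of four wells.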
(In general: Formazan colour is commonly taken as a measure of viable cells.)

Experiment [3] concerns HT-1080. The experiment can be described thus: Antiproliferative activity against human HT1080 cells assessed as cell viability after 72 hrs by MTT assay. Particulars: HT-1080, 72 h. A digest of the protocol:
as §1

Structures can show the parent of a compound that is named as a salt.

By IC50 is commonly meant the concentration at which inhibition is half-maximal. In the case of `C=C1CC[C@@]2(OC1)O[C@H]1C[C@H]3[C@@H]4CC=C5C[C@@H](O)C[C@@H](O[C@@H]6OC[C@H](O)[C@H](O)[C@H]6O[C@@H]6O[C@@H](C)[C@H](O)[C@@H](O)[C@H]6O)[C@]5(C)[C@H]4CC[C@]3(C)[C@H]1[C@@H]2C`, the results for the IC50 in experiment [1], in experiment [2] and in experiment [3] were 95.3 µM, 41.2 µM and 42.1 µM, respectively.

Consider `C=C1CC[C@@]2(OC1)O[C@H]1C[C@H]3[C@@H]4CC=C5C[C@@H](O)C[C@@H](O[C@@H]6OC[C@H](O)[C@H](O)[C@H]6O)[C@]5(C)[C@H]4CC[C@]3(C)[C@H]1[C@@H]2C`, for which the IC50 in experiment [1] turned out to be 77.2 µM; in experiment [2], 47.9 µM; in experiment [3], 40 µM.

For `C=C(CCC1=C(C)[C@H]2[C@H](C[C@H]3[C@@H]4CC=C5C[C@@H](O)C[C@@H](O[C@@H]6OC[C@H](O)[C@H](O)[C@H]6O[C@@H]6O[C@@H](C)[C@H](O)[C@@H](O)[C@H]6O)[C@]5(C)[C@H]4CC[C@@]32C)O1)CO[C@@H]1O[C@H](CO)[C@@H](O)[C@H](O)[C@H]1O`, the 50% inhibitory concentration (IC50) in experiment [1], in experiment [2] and in experiment [3] was over 100 µM each time.

In the case of `C=C1CO[C@@]2(O[C@H]3C[C@H]4[C@@H]5CC=C6C[C@@H](O)C[C@@H](O[C@@H]7OC[C@H](O)[C@H](O)[C@H]7O[C@@H]7O[C@@H](C)[C@H](OC(C)=O)[C@@H](OC(C)=O)[C@H]7OC(C)=O)[C@]6(C)[C@H]5CC[C@]4(C)[C@H]3[C@@H]2C)[C@@H](O)[C@H]1O[C@@H]1O[C@H](C)[C@H](O)[C@H](O)[C@H]1O`, the figures for the concentration for half-maximal inhibition (IC50) in experiment [1], in experiment [2] and in experiment [3] were 30.2 µM, 20.9 µM and 3.8 µM, respectively.

Regarding `C=C1CO[C@@]2(O[C@H]3C[C@H]4[C@@H]5CC=C6C[C@@H](O)C[C@@H](O[C@@H]7OC[C@H](O)[C@H](O)[C@H]7O[C@@H]7O[C@@H](C)[C@H](O)[C@@H](O)[C@H]7O)[C@]6(C)[C@H]5CC[C@]4(C)[C@H]3[C@@H]2C)[C@@H](O)[C@H]1O`, the 50% inhibitory concentration (IC50) came out at 5.3 µM in experiment [1], 4.2 µM in experiment [2] and 56.5 µM in experiment [3].

Consider `C=C1CO[C@@]2(O[C@H]3C[C@H]4[C@@H]5CC=C6C[C@@H](O)C[C@@H](O[C@@H]7OC[C@H](O)[C@H](O[C@@H]8OC[C@@H](O)[C@H](O)[C@H]8O)[C@H]7O[C@@H]7O[C@@H](C)[C@H](OC(C)=O)[C@@H](OC(C)=O)[C@H]7OC(C)=O)[C@]6(C)[C@H]5CC[C@]4(C)[C@H]3[C@@H]2C)[C@@H](O)[C@H]1O[C@@H]1O[C@H](C)[C@H](O)[C@H](O)[C@H]1O`, for which the results for the half-inhibitory concentration (IC50) in experiment [1], in experiment [2] and in experiment [3] were 22.1 µM, 11.9 µM and 0.6 µM, respectively.

Regarding `C=C1CO[C@@]2(O[C@H]3C[C@H]4[C@@H]5CC=C6C[C@@H](O)C[C@@H](O[C@@H]7OC[C@H](O)[C@H](O[C@@H]8OC[C@@H](O)[C@H](O)[C@H]8O)[C@H]7O[C@@H]7O[C@@H](C)[C@H](OC(C)=O)[C@@H](OC(C)=O)[C@H]7OC(C)=O)[C@]6(C)[C@H]5CC[C@]4(C)[C@H]3[C@@H]2C)[C@@H](O)[C@H]1O`, the values for the IC50 in experiment [1], in experiment [2] and in experiment [3] were 76.6 µM, 28.4 µM and 11.1 µM, respectively.

As to `CC1CC[C@@]2(OC1)O[C@H]1C[C@@]3(O)[C@@H]4CC=C5C[C@@H](O)C[C@@H](O)[C@]5(C)[C@H]4CC[C@]3(C)[C@@]1(O)[C@@H]2C` (mixture of isomers) [(25R,S)-NAMOGENIN A], the IC50 in experiment [1], in experiment [2] and in experiment [3] was over 100 µM throughout.

In the case of `CC1CC[C@@]2(OC1)O[C@H]1C[C@@]3(O)[C@@H]4CC=C5C[C@@H](O)C[C@@H](O)[C@]5(C)[C@H]4CC[C@]3(C)[C@H]1[C@@H]2C` (single isomer, unassigned) [NAMOGENIN B], the IC50 in experiment [1], in experiment [2] and in experiment [3] was over 100 µM in each case.

As to `COc1cccc2c1C(=O)c1c(O)c3c(c(O)c1C2=O)C[C@@](O)(C(=O)CO)C[C@@H]3O[C@H]1C[C@H](N)[C@H](O)[C@H](C)O1` [DOXORUBICIN HYDROCHLORIDE], the IC50 in experiment [2] and in experiment [3] was 0.2 µM throughout.

`O=c1[nH]cc(F)c(=O)[nH]1` [FLUOROURACIL]: the IC50 in experiment [1] amounted to 0.5 µM; in experiment [2], 0.6 µM; in experiment [3] it was 1.5 µM.

As for `C=C1CC[C@@]2(OC1)O[C@H]1C[C@@]3(O)[C@@H]4CC=C5C[C@@H](O)C[C@@H](O)[C@]5(C)[C@H]4CC[C@]3(C)[C@@]1(O)[C@@H]2C` [NAMOGENIN C], the IC50 in experiment [1], in experiment [2] and in experiment [3] was over 100 µM each time.

As to `C=C1CO[C@@]2(O[C@H]3C[C@H]4[C@@H]5CC=C6C[C@@H](O)C[C@@H](O[C@@H]7OC[C@H](O)[C@H](O[C@@H]8OC[C@@H](O)[C@H](OC(C)=O)[C@H]8O)[C@H]7O[C@@H]7O[C@@H](C)[C@H](OC(C)=O)[C@@H](OC(C)=O)[C@H]7OC(C)=O)[C@]6(C)[C@H]5CC[C@]4(C)[C@H]3[C@@H]2C)[C@@H](O)[C@H]1O[C@@H]1O[C@H](C)[C@H](O)[C@H](O)[C@H]1O` [NAMONIN A], the concentration for half-maximal inhibition (IC50) is 26.6 µM in experiment [1], 9.7 µM in experiment [2] and 0.2 µM in experiment [3].

Consider `C=C1CO[C@@]2(O[C@H]3C[C@H]4[C@@H]5CC=C6C[C@@H](O)C[C@@H](O[C@@H]7OC[C@H](O)[C@H](O[C@@H]8OC[C@@H](OC(C)=O)[C@H](O)[C@H]8O)[C@H]7O[C@@H]7O[C@@H](C)[C@H](OC(C)=O)[C@@H](OC(C)=O)[C@H]7OC(C)=O)[C@]6(C)[C@H]5CC[C@]4(C)[C@H]3[C@@H]2C)[C@@H](O)[C@H]1O[C@@H]1O[C@H](C)[C@H](O)[C@H](O)[C@H]1O` [NAMONIN B], for which the IC50 amounted to 27.7 µM in experiment [1], 11.8 µM in experiment [2] and 0.3 µM in experiment [3].

Take `C=C1CO[C@@]2(O[C@H]3C[C@H]4[C@@H]5CC=C6C[C@@H](O)C[C@@H](O[C@@H]7OC[C@H](O)[C@H](O)[C@H]7O[C@@H]7O[C@@H](C)[C@H](O)[C@@H](O)[C@H]7O)[C@]6(C)[C@H]5CC[C@]4(C)[C@H]3[C@@H]2C)[C@@H](O)[C@H]1O[C@@H]1O[C@H](C)[C@H](O)[C@H](O)[C@H]1O` [NAMONIN C]: the half-maximal inhibitory concentration (IC50) is over 100 µM in experiment [1], over 100 µM in experiment [2] and 27.7 µM in experiment [3].

Take `C=C1CO[C@@]2(O[C@H]3C[C@H]4[C@@H]5CC=C6C[C@@H](O)C[C@@H](O[C@@H]7OC[C@H](O)[C@H](O)[C@H]7O[C@@H]7O[C@@H](C)[C@H](OC(C)=O)[C@@H](O)[C@H]7O)[C@]6(C)[C@H]5CC[C@]4(C)[C@H]3[C@@H]2C)[C@@H](O)[C@H]1O[C@@H]1O[C@H](C)[C@H](O)[C@H](O)[C@H]1O` [NAMONIN D]: the concentration for half-maximal inhibition (IC50) in experiment [1] was 97.4 µM; in experiment [2] it was 42.4 µM; in experiment [3], 21.6 µM.

Regarding `CC(=O)O[C@H]1CO[C@@H](O[C@@H]2C[C@H](O)CC3=CC[C@H]4[C@@H]5C[C@@H]6OC(CC[C@@H](C)CO[C@@H]7O[C@H](CO)[C@@H](O)[C@H](O)[C@H]7O)=C(C)[C@@H]6[C@@]5(C)CC[C@@H]4[C@]32C)[C@H](O[C@@H]2O[C@@H](C)[C@H](O)[C@@H](O)[C@H]2O)[C@H]1O[C@@H]1OC[C@@H](O)[C@H](O)[C@H]1O` [NAMONIN E], the half-inhibitory concentration (IC50) in experiment [1] was over 100 µM; in experiment [2], over 100 µM; in experiment [3], 21.8 µM.
